The target in assay [1] is T1, Inosine-5'-monophosphate dehydrogenase 1 (Homo sapiens, UniProt P20839). Kind of assay: Inhibitory activity against human Inosine-5'-monophosphate dehydrogenase 1 (IMPDH type I). Put shortly:
(§1)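 Human IMPDH isoforms type I and type II assayed separately. Substrate, cofactor and inhibitor were premixed, and the reaction was started by adding enzyme. Values are reported as Ki.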
Target sequence in this assay (P20839 whole entry, canonical isoform): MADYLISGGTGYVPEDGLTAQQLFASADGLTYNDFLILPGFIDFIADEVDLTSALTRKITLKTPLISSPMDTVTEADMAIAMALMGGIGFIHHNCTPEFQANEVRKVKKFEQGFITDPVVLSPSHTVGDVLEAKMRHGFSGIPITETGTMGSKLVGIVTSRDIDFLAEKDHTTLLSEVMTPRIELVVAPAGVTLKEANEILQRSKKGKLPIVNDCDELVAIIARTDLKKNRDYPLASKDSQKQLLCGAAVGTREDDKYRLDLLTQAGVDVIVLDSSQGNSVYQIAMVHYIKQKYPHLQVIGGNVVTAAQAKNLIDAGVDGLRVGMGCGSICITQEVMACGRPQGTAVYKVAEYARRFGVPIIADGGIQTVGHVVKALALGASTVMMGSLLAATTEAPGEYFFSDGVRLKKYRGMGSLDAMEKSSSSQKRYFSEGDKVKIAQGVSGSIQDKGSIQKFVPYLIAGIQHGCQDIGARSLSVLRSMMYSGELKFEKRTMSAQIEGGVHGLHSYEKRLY

Assay [2] addresses T2, Inosine-5'-monophosphate dehydrogenase 2 (Homo sapiens, UniProt P12268). Kind of assay: Inhibitory activity against human Inosine-5'-monophosphate dehydrogenase 2 (IMPDH type II).
The subject of assay [3] is K562. Kind of assay: Compound effect on differentiation of K562 cells, % of benzidine positive cells at 1.5 uM. The assay is classed as functional, Homo sapiens.
In assay [4] the test system is K562. Kind of assay: Compound effect on differentiation of K562 cells, % of benzidine positive cells at 1.0 uM. Type of assay: functional, Homo sapiens.
Assay [5] concerns K562. Kind of assay: Concentration of the Antiproliferative compound required for the 50% inhibition of Growth against K562 cells. The assay is classed as functional, cell-based. The conditions noted are these: Homo sapiens.
Assay [6] has as its system K562. Kind of assay: Compound effect on differentiation of K562 cells, % of benzidine positive cells at 15 uM. Type of assay: functional, Homo sapiens.
For assay [7], the target named is T1, Inosine-5'-monophosphate dehydrogenase 1. Kind of assay: Inhibitory activity against human Inosine-5'-monophosphate dehydrogenase 1 (IMPDH type I); NA is not active. In a few lines: as §1
Target sequence in this assay (P20839 2-514 limits assumed): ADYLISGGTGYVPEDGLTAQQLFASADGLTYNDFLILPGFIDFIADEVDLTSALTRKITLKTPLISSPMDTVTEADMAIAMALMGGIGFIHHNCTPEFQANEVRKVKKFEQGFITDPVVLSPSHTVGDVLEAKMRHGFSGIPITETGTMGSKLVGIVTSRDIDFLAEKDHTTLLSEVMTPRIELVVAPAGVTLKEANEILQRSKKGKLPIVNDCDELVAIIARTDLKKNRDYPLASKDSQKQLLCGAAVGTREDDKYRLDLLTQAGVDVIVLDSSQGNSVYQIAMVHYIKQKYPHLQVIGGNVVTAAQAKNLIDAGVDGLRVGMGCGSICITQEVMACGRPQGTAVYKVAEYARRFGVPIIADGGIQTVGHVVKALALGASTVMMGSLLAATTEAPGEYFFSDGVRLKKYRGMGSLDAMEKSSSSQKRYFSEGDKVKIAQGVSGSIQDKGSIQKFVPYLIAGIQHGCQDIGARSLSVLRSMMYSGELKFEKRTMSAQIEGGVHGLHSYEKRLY
For assay [8], the target named is T2, Inosine-5'-monophosphate dehydrogenase 2. Kind of assay: Inhibitory activity against human Inosine-5'-monophosphate dehydrogenase 2 (IMPDH type II); NA is not active. Put shortly: as §1
In assay [9] the test system is K562. Kind of assay: Compound effect on differentiation of K562 cells, % of benzidine positive cells at 20 uM. Type of assay: functional, Homo sapiens.
Assay [10] deals with T2, Inosine-5'-monophosphate dehydrogenase 2. Kind of assay: Inhibitory activity against human Inosine-5'-monophosphate dehydrogenase 2 (IMPDH type II);NA is not active. In a few lines: as §1
Assay [11] has as its target T1, Inosine-5'-monophosphate dehydrogenase 1. Kind of assay: Inhibitory activity against human Inosine-5'-monophosphate dehydrogenase 1 (IMPDH type I);NA is not active. Put shortly: as §1
Target sequence in this assay (P20839 2-514 limits assumed): as above
Assay [12] concerns K562. Kind of assay: Compound effect on differentiation of K562 cells, % of benzidine positive cells at 10 uM. Type of assay: functional, Homo sapiens.
The test system of assay [13] is K562. Kind of assay: Antiproliferative activity against K562 cells. Type of assay: functional, cell-based, Homo sapiens.
For assay [14], the system named is K562. Kind of assay: Compound effect on differentiation of K562 cells, % of benzidine positive cells at 14.3 uM. Type of assay: functional, Homo sapiens.
For assay [15], the system named is K562. Kind of assay: Compound effect on differentiation of K562 cells, % of benzidine positive cells at 14 uM. Type of assay: functional, Homo sapiens.
Assay [16] concerns K562. Kind of assay: Compound effect on differentiation of K562 cells, % of benzidine positive cells at 100 uM. Type of assay: functional, Homo sapiens.
Assay [17] concerns K562. Kind of assay: Compound effect on differentiation of K562 cells, % of benzidine positive cells at 1.6 uM. Type of assay: functional, Homo sapiens.

Active and inactive are the calls of the source. The calls are words filed in the database; no cut-off is given here.

With `COc1c(C)c2c(c(O)c1C/C=C(\C)COP(=O)(O)CP(=O)(O)OC[C@@H]1O[C@H](n3cnc4c(N)ncnc43)[C@@H](O)[C@H]1O)C(=O)OC2`, the Ki (usually a measure of affinity in units of concentration, obtained from inhibition or displacement) in assay [1] worked out at 0.52 µM; in assay [2], 0.38 µM. In addition, the Effect turned out to be 95% with K562 [3] and 63.3% in the assay on K562 [4]. Half-maximal inhibition in the assay on K562 [5] (IC50) was put at 0.1 µM.
As to `NC(=O)c1csc([C@@H]2O[C@H](CO)[C@@H](O)[C@H]2O)n1` [TIAZOFURIN], the figures for the Effect in the assay on K562 [6] and in the assay with K562 [4] were 80% and 5.3%, respectively. Besides, the NA entry in assay [7] and in assay [8] was “inactive” throughout.
Turning to `COc1c(C)c2c(c(O)c1CCOP(=O)(O)CP(=O)(O)O)C(=O)OC2`, the Ki in assay [1] turned out to be 0.89 µM; in assay [2], 0.4 µM. The Effect worked out at 3.3% with K562 [4] and 67% with K562 [9]. In addition, in the assay with K562 [5], the IC50 – broadly, the concentration that gives 50% inhibition – was 43.2 µM.
Take `NC(=O)c1cccc([C@@H]2O[C@H](CO)[C@@H](O)[C@H]2O)c1`: in the assay with K562 [5], it took 1.5 µM to reach half-maximal inhibition (IC50). The NA result in assay [10] and in assay [11] was “inactive” in each case.
Take `COc1c(C)c2c(c(O)c1C/C=C(/C)CCCOP(=O)(O)CP(=O)(O)OC[C@@H]1OC(n3cnc4c(N)ncnc43)[C@@H](O)[C@H]1O)C(=O)OC2` (stereo partly specified): the Ki in assay [1] was found to be 0.33 µM; in assay [2], 0.29 µM. Also, the Effect amounted to 9% with K562 [4] and 90% in the assay with K562 [12]. The IC50 with K562 [5] amounted to 1.5 µM.
Regarding `COc1c(C)c2c(c(O)c1C/C=C(\C)CCC(=O)O)C(=O)OC2` [MYCOPHENOLIC ACID], the Ki in assay [1] is 0.04 µM. The IC50 in the assay on K562 [13] worked out at 0.3 µM.
With `NC(=O)c1csc([C@@H]2O[C@H](COP(=O)(O)CP(=O)(O)OC[C@@H]3O[C@H](n4cnc5c(N)ncnc54)[C@@H](O)[C@H]3O)[C@@H](O)[C@H]2O)n1`, the Ki in [1] and in assay [2] was 0.11 µM each time. Also, the Effect with K562 [4] turned out to be 2.4%; in the assay on K562 [14] it was 35%.
With `NC(=O)c1csc([C@H]2O[C@@H](COP(=O)(O)OP(=O)(O)OC[C@H]3O[C@@H](n4cnc5c(N)ncnc54)[C@H](O)[C@@H]3O)[C@H](O)[C@@H]2O)n1`, the Effect is given as 2.5% in the assay on K562 [4] and 35% in the assay on K562 [15].
Consider `NC(=O)c1cccc(C2OC(COP(=O)(O)CP(=O)(O)OC[C@@H]3OC(n4cnc5c(N)ncnc54)[C@@H](O)[C@H]3O)[C@@H](O)[C@H]2O)c1` (stereo partly specified), for which the Ki came to 0.66 µM in assay [1] and 0.95 µM in [2]. Further, the Effect stood at 9.5% in the assay on K562 [6] and 0.6% in the assay with K562 [4]. This molecule also gave an IC50 in the assay on K562 [5] of 60 µM.
Consider `COc1c(C)c2c(c(O)c1CCOP(=O)(O)CP(=O)(O)OCCc1c(O)c3c(c(C)c1OC)COC3=O)C(=O)OC2`, for which the Ki in assay [1] came out at 2.3 µM; in assay [2], 0.47 µM. In addition, the Effect is listed as 0.4% in the assay with K562 [4] and 4.4% in the assay with K562 [16]. For the same molecule, the IC50 in the assay with K562 [5] turned out to be 2090 µM.
For `COc1c(C)c2c(c(O)c1CCOP(=O)(O)CP(=O)(O)OC[C@H]1O[C@@H](n3cnc4c(N)ncnc43)[C@H](O)[C@@H]1O)C(=O)OC2`, the Effect with K562 [4] amounted to 40.9%; in the assay with K562 [17], 65.4%.
As for `NC(=O)c1csc([C@@H]2O[C@H](COP(=O)(O)C(F)(F)P(=O)(O)OC[C@@H]3O[C@H](n4cnc5c(N)ncnc54)[C@@H](O)[C@H]3O)[C@@H](O)[C@H]2O)n1`, the Ki in [1] and in assay [2] was 0.3 µM throughout. The Effect is 3.4% with K562 [4] and 48% in the assay on K562 [15].
